What was measured:
Type in all cases: functional
[1] = system: HCC 2998; experiment: Cytotoxicity against human HCC2998 cells after 48 hrs by SRB assay; conditions: HCC 2998, 48 h
Method in brief: (§1)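 NCI 60-cell five-dose screen. Cells grown in RPMI 1640 with 5% FBS and 2 mM glutamine, plated at 5000–40,000 cells/well, and preincubated 24 h at 37 °C in 5% CO2. Time-zero plates fixed with TCA. Five serial dilutions of DMSO stock added, then 48 h exposure. TCA fixation, 0.4% SRB staining, absorbance read at 515 nm. GI50 from [(Ti−Tz)/(C−Tz)]×100 = 50.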

[2] = system: HL-60(TB); experiment: Cytotoxicity against human HL-60(TB) cells after 48 hrs by SRB assay; conditions: HL-60, 48 h
Method in brief: (§2)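 NCI 60-line five-dose screen. Cells are grown in RPMI 1640 with 5% FBS and 2 mM glutamine, plated at 5000–40,000 cells/well, and preincubated 24 h at 37 °C in 5% CO2. Compound is dissolved in DMSO and given at five concentrations (10-fold or ½-log dilutions) for 48 h. Cells are TCA-fixed (HL-60(TB), suspension: 16% final; HOP92, adherent: 10% final), SRB-stained and read at 515 nm. GI50 comes from [(Ti−Tz)/(C−Tz)]×100 = 50.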

[3] = system: NCI/ADR-RES; experiment: Cytotoxicity against human NCI/ADR-RES cells after 48 hrs by SRB assay
Method in brief: (§3)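 Five-dose screen, 10-fold or ½-log dilutions, compound stock in DMSO. Cells were in RPMI 1640 with 5% FBS and 2 mM glutamine at 5000–40,000 cells/well, preincubated 24 h, 37 °C, 5% CO₂, with a time-zero plate TCA-fixed. After 48 h drug exposure, cells were TCA-fixed and stained with 0.4% SRB, read at 515 nm. GI50, TGI and LC50 were derived from time-zero, control and test absorbances.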

[4] = system: T47D; experiment: Cytotoxicity against human T47D cells after 48 hrs by SRB assay
Method in brief: (§4)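 NCI 60-panel five-dose screen. Cells in RPMI 1640 with 5% FBS and 2 mM glutamine, plated at 5000–40,000 cells/well and preincubated 24 h at 37 °C under 5% CO2. Five 10-fold or half-log dilutions were added from a DMSO stock for 48 h. Cells were TCA-fixed (SR settled cells: 16% final), SRB-stained and read at 515 nm. GI50 was taken where (Ti−Tz)/(C−Tz)×100 = 50.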

[5] = system: 786-0; experiment: Cytotoxicity against human 786-0 cells after 48 hrs by SRB assay; conditions: 786-0, 48 h; method in brief: as §1
[6] = system: ACHN; experiment: Cytotoxicity against human ACHN cells after 48 hrs by SRB assay; method in brief: as §1
[7] = system: SK-MEL-28; experiment: Cytotoxicity against human SK-MEL-28 cells after 48 hrs by SRB assay; conditions: SK-MEL-28, 48 h; method in brief: as §3
[8] = system: SK-MEL-2; experiment: Cytotoxicity against human SK-MEL-2 cells after 48 hrs by SRB assay; conditions: SK-MEL-2, 48 h; method in brief: as §3
[9] = system: RPMI-8226; experiment: Cytotoxicity against human RPMI8226 cells after 48 hrs by SRB assay; conditions: RPMI-8226, 48 h; method in brief: as §3
[10] = system: SNB-19; experiment: Cytotoxicity against human SNB19 cells after 48 hrs by SRB assay; conditions: SNB-19, 48 h; method in brief: as §3
[11] = system: SN12C; experiment: Cytotoxicity against human SN12C cells after 48 hrs by SRB assay; method in brief: as §3
[12] = system: NCI-H460; experiment: Cytotoxicity against human NCI-H460 cells after 48 hrs by SRB assay; conditions: NCI-H460, 48 h; method in brief: as §3
[13] = system: MOLT-4; experiment: Cytotoxicity against human MOLT4 cells after 48 hrs by SRB assay; conditions: MOLT-4, 48 h; method in brief: as §3
[14] = system: OVCAR-5; experiment: Cytotoxicity against human OVCAR5 cells after 48 hrs by SRB assay; conditions: OVCAR-5, 48 h; method in brief: as §3
[15] = system: HOP-92; experiment: Cytotoxicity against human HOP92 cells after 48 hrs by SRB assay; conditions: HOP-92, 48 h; method in brief: as §2
[16] = system: HCT-116; experiment: Cytotoxicity against human HCT116 cells after 48 hrs by SRB assay; conditions: HCT-116, 48 h; method in brief: as §1
[17] = system: CCRF-CEM; experiment: Cytotoxicity against human CCRF-CEM cells after 48 hrs by SRB assay; method in brief: as §1
[18] = system: MDA-MB-468; experiment: Cytotoxicity against human MDA-MB-468 cells after 48 hrs by SRB assay; conditions: MDA-MB-468, 48 h; method in brief: as §3
[19] = system: COLO 205; experiment: Cytotoxicity against human COLO205 cells after 48 hrs by SRB assay; conditions: COLO 205, 48 h; method in brief: as §1
[20] = system: A549; experiment: Cytotoxicity against human A549 cells after 48 hrs by SRB assay; conditions: A549, 48 h; method in brief: as §1
[21] = system: PC-3; experiment: Cytotoxicity against human PC3 cells after 48 hrs by SRB assay; conditions: PC-3, 48 h; method in brief: as §3
[22] = system: U-251; experiment: Cytotoxicity against human U251 cells after 48 hrs by SRB assay; conditions: U-251, 48 h; method in brief: as §4
[23] = system: HT-29; experiment: Cytotoxicity against human HT-29 cells after 48 hrs by SRB assay; conditions: HT-29, 48 h; method in brief: as §1
[24] = system: MDA-MB-435; experiment: Cytotoxicity against human MDA-MB-435 cells after 48 hrs by SRB assay; conditions: MDA-MB-435, 48 h; method in brief: as §1
[25] = system: LOX IMVI; experiment: Cytotoxicity against human LOXIMVI cells after 48 hrs by SRB assay; method in brief: as §1
[26] = read-out: pLC50 (the source's name) (converted)

`CSC1=Nc2c(c(C)c(-c3ccccc3)n2CCCCl)C2=NC(=O)CN12` was tested, and the GI50 [1] was 4.57 µM, the LC50 [1] was 64.6 µM and the TGI ([1]; read-out: pTGI (converted)) was 19.5 µM. It also gave a GI50 [2] of 3.39 µM, a CC50 [2, 26] of over 100 µM and a TGI ([2]; read-out: pTGI (converted)) of over 100 µM. The GI50 [3] was 4.27 µM, the LC50 [3] was over 100 µM and the TGI ([3]; read-out: pTGI (converted)) was over 100 µM. For the same molecule, the GI50 [4] was 2.63 µM, the LC50 [4] was 95.5 µM and the TGI ([4]; read-out: pTGI (converted)) was 11 µM. The GI50 [5] was 8.51 µM, the LC50 [5] was over 100 µM and the TGI ([5]; read-out: pTGI (converted)) was 61.7 µM. It also gave a GI50 [6] of 9.55 µM, a CC50 [6, 26] of over 100 µM and a TGI ([6]; read-out: pTGI (converted)) of 38 µM. For the same molecule, the GI50 [7] was 10.2 µM, the LC50 [7] was 63.1 µM and the TGI ([7]; read-out: pTGI (converted)) was 25.1 µM. The GI50 [8] was 10.5 µM, the LC50 [8] was 74.1 µM and the TGI ([8]; read-out: pTGI (converted)) was 27.5 µM. It also gave a GI50 [9] of 3.72 µM, an LC50 [9] of over 100 µM and a TGI ([9]; read-out: pTGI (converted)) of 66.1 µM. It also gave a GI50 [10] of 3.98 µM, an LC50 [10] of 45.7 µM and a TGI ([10]; read-out: pTGI (converted)) of 17.8 µM. The GI50 [11] was 6.31 µM, the LC50 [11] was over 100 µM and the TGI ([11]; read-out: pTGI (converted)) was 38.9 µM. It also gave a GI50 [12] of 3.72 µM, an LC50 [12] of 56.2 µM and a TGI ([12]; read-out: pTGI (converted)) of 15.1 µM. The GI50 [13] was 3.89 µM, the LC50 [13] was over 100 µM and the TGI ([13]; read-out: pTGI (converted)) was over 100 µM. For the same molecule, the GI50 [14] was 11.5 µM, the LC50 [14] was over 100 µM and the TGI ([14]; read-out: pTGI (converted)) was 38 µM. For the same molecule, the GI50 [15] was 11.5 µM, the LC50 [15] was over 100 µM and the TGI ([15]; read-out: pTGI (converted)) was 37.2 µM. It also gave a GI50 [16] of 3.16 µM, an LC50 [16] of over 100 µM and a TGI ([16]; read-out: pTGI (converted)) of 47.9 µM. For the same molecule, the GI50 [17] was 5.13 µM, the LC50 [17] was over 100 µM and the TGI ([17]; read-out: pTGI (converted)) was over 100 µM. The GI50 [18] was 3.16 µM, the LC50 [18] was 60.3 µM and the TGI ([18]; read-out: pTGI (converted)) was 13.2 µM. It also gave a GI50 [19] of 4.17 µM, an LC50 [19] of 47.9 µM and a TGI ([19]; read-out: pTGI (converted)) of 15.1 µM. For the same molecule, the GI50 [20] was 7.76 µM, the LC50 [20] was over 100 µM and the TGI ([20]; read-out: pTGI (converted)) was 66.1 µM. The GI50 [21] was 8.71 µM, the LC50 [21] was over 100 µM and the TGI ([21]; read-out: pTGI (converted)) was over 100 µM. For the same molecule, the GI50 [22] was 3.89 µM, the LC50 [22] was 53.7 µM and the TGI ([22]; read-out: pTGI (converted)) was 16.2 µM. The GI50 [23] was 3.89 µM, the LC50 [23] was over 100 µM and the TGI ([23]; read-out: pTGI (converted)) was 19.5 µM. The GI50 [24] was 2.04 µM, the LC50 [24] was 17.4 µM and the TGI ([24]; read-out: pTGI (converted)) was 4.68 µM. The GI50 [25] was 4.17 µM, the LC50 [25] was 50.1 µM and the TGI ([25]; read-out: pTGI (converted)) was 17.4 µM.
